Where two headings read alike, the source gives them in different places.
Legend:
[1] = Urinary excretion of oral sugar probes; type: in vivo, human; details: for Percent urinary excretion of oral sugar probe: healthy subjects, oral cocktail, mean ± SD/SE; for Lactulose/Mannitol Ratio / Percent urinary excretion of oral sugar probe corrected for CrCl / Sucralose/Lactulose Ratio: mean ± SE; for % Total (of 24 h urinary excretion) corrected for CrCl / % Total (cum) corrected for CrCl: normalized for CrCl; for % Total (of 24 h urinary excretion) / % Total (cumulative): not normalized; for Percent urinary excretion of oral sugar probe corrected for CrCl: percent excretion divided by creatinine clearance; for % Total (cum) corrected for CrCl / % Total (cumulative): cumulative first 12 h; for Range of tertile means of 24 h percent excretion of oral dose: data divided into 3 tertile groups, lowest to highest excretion
[2] = type: in vivo, human; details: 24 h
Procedure, shortened: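 Age- and BMI-matched controls and patients fasted overnight and emptied their bladders. At 6 AM they took 2 g mannitol, 7.5 g lactulose and 40 g sucrose in 8 oz water, plus 1 g sucralose in 2 capsules. Fasting continued 2 h, with no "diet" foods or drinks from 48 h before through the test. Urine was pooled over 24 h and sugars were measured as alditol acetates by GC (DB-225MS). Results were expressed as % of oral dose and as the sucralose/lactulose ratio.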

[3] = ref [18], cited from earlier work
[4] = 12-24 hour, listed as lactulose
[5] = 12-24 hour, listed as sucralose

For `OC[C@H]1O[C@@H](O[C@@H]2[C@@H](CO)O[C@](O)(CO)[C@H]2O)[C@H](O)[C@@H](O)[C@H]1O` [Lactulose, 4-o-β-D-galactopyranosyl-D-fructofuranose], the “Percent urinary excretion of oral sugar probe” value ([1]; 0-5 hour urine collection) was 0.95 ± 0.6%, the “Lactulose/Mannitol Ratio” value ([1]; 0-5 hour urine) was 0.065 ± 0.05 and the “Lactulose/Mannitol Ratio” value ([1]; 0-5 hour urine, listed as lactulose) was “.065”. For the same compound, the “% Total (of 24 h urinary excretion) corrected for CrCl” value ([1]; 0-5 hour) was 30%, the “% Total (of 24 h urinary excretion)” value ([1]; 0-5 hour) was 29.3% and the “% Total (of 24 h urinary excretion)” value ([1]; 0-5 hour, listed as lactulose) was 29.3%. For the same compound, the “Percent urinary excretion of oral sugar probe corrected for CrCl” value (from here on “Percent urinary excretion … for CrCl”) ([1]; 0-5 hour) was 0.012 ± 0.001, the “Percent urinary excretion of oral sugar probe” value ([1]; 0-24 hour urine collection) was 3.11 ± 0.2% and the “Lactulose/Mannitol Ratio” value ([1]; 0-24 hour urine) was 0.124 ± 0.010. The “Lactulose/Mannitol Ratio” value ([1]; 0-24 hour urine, listed as lactulose) was 0.124, the “% Total (of 24 h urinary excretion) corrected for CrCl” value ([1]; 0-24 hour) was 100% and the “% Total (of 24 h urinary excretion)” value ([1]; 0-24 hour) was 100%. The “Percent urinary excretion … for CrCl” value ([1]; 0-24 hour) was 0.04 ± 0.002, the “Percent urinary excretion of oral sugar probe” value ([1]; 5-12 hour urine collection) was 1.1 ± 0.19% and the “Lactulose/Mannitol Ratio” value ([1]; 5-12 hour urine) was 0.25 ± 0.03. For the same compound, the “Lactulose/Mannitol Ratio” value ([1]; 5-12 hour urine, listed as lactulose) was 0.25, the “% Total (of 24 h urinary excretion) corrected for CrCl” value ([1]; 5-12 hour) was 32.4% and the “% Total (of 24 h urinary excretion)” value ([1]; 5-12 hour) was 26.8%. The “Percent urinary excretion … for CrCl” value ([1]; 5-12 hour) was 0.012 ± 0.002, the “Percent urinary excretion of oral sugar probe” value ([1]; 12-24 hour urine collection) was 1.4 ± 0.1% and the “Lactulose/Mannitol Ratio” value ([1]; 12-24 hour urine) was 0.534 ± 0.11. For the same compound, the “Lactulose/Mannitol Ratio” value ([1]; 12-24 hour urine, listed as lactulose) was 0.534, the “% Total (of 24 h urinary excretion) corrected for CrCl” value ([1]; 12-24 hour) was 40% and the “% Total (of 24 h urinary excretion) corrected for CrCl” value [1, 4] was 40%. The “% Total (of 24 h urinary excretion)” value ([1]; 12-24 hour) was 43.9%, the “% Total (of 24 h urinary excretion)” value [1, 4] was 43.9% and the “Percent urinary excretion … for CrCl” value ([1]; 12-24 hour) was 0.016 ± 0.001. For the same compound, the “Variation of lactulose/mannitol (L/M) ratio over 24 h” value ([1]; across collection segments, peak in second 12 hours) was “more than 8 fold”, the “% Total (cum) corrected for CrCl” value [1] was 60% and the “% Total (cumulative)” value [1] was 56.1%. The “Range of tertile means of 24 h percent excretion of oral dose” value [1] was 0.5%-1.7%.

With `OC[C@@H](O)[C@@H](O)[C@H](O)[C@H](O)CO` [Mannitol, D-mannitol] the “Percent urinary excretion of oral sugar probe” value ([1]; 0-5 hour urine collection) was 15.6 ± 0.8%, the “% Total (of 24 h urinary excretion) corrected for CrCl” value ([1]; 0-5 hour) was 52.9% and the “% Total (of 24 h urinary excretion) corrected for CrCl” value ([1]; 0-5 hour, listed as mannitol) was 52.9%. The “% Total (of 24 h urinary excretion)” value ([1]; 0-5 hour) was 61.5%, the “% Total (of 24 h urinary excretion)” value ([1]; 0-5 hour, listed as mannitol) was 61.5% and the “Percent urinary excretion … for CrCl” value ([1]; 0-5 hour) was 0.18 ± 0.01. For the same compound, the “Percent urinary excretion of oral sugar probe” value ([1]; 0-24 hour urine collection) was 28.9 ± 1.3%, the “% Total (of 24 h urinary excretion) corrected for CrCl” value ([1]; 0-24 hour) was 99% and the “% Total (of 24 h urinary excretion)” value ([1]; 0-24 hour) was 100%. For the same compound, the “Percent urinary excretion … for CrCl” value ([1]; 0-24 hour) was 0.34 ± 0.029, the “Percent urinary excretion of oral sugar probe” value ([1]; 5-12 hour urine collection) was 6.03 ± 0.96% and the “% Total (of 24 h urinary excretion) corrected for CrCl” value ([1]; 5-12 hour) was 22.6%. For the same compound, the “% Total (of 24 h urinary excretion)” value ([1]; 5-12 hour) was 20%, the “Percent urinary excretion … for CrCl” value ([1]; 5-12 hour) was 0.077 ± 0.01 and the “Percent urinary excretion of oral sugar probe” value ([1]; 12-24 hour urine collection) was 6.4 ± 1.3%. For the same compound, the “% Total (of 24 h urinary excretion) corrected for CrCl” value ([1]; 12-24 hour) was 23.5%, the “% Total (of 24 h urinary excretion) corrected for CrCl” value ([1]; 12-24 hour, listed as mannitol) was 23.5% and the “% Total (of 24 h urinary excretion)” value ([1]; 12-24 hour) was 18.5%. For the same compound, the “% Total (of 24 h urinary excretion)” value ([1]; 12-24 hour, listed as mannitol) was 18.5%, the “Percent urinary excretion … for CrCl” value ([1]; 12-24 hour) was 0.08 ± 0.016 and the “% Total (cum) corrected for CrCl” value [1] was 75.5%. The “% Total (cumulative)” value [1] was 81.5%.

With `OC[C@H]1O[C@H](O[C@]2(CCl)O[C@H](CCl)[C@@H](O)[C@@H]2O)[C@H](O)[C@@H](O)[C@H]1Cl` [Sucralose, 1,6-dichloro-1,6-dideoxy-β-D-fructofuranosyl-4-chloro-4-deoxy-α-D-glucopyranoside] the “Percent urinary excretion of oral sugar probe” value ([1]; 0-5 hour urine collection) was 0.5 ± 0.8%, the “Sucralose/Lactulose Ratio” value ([1]; 0-5 hour urine) was 0.53 ± 0.10 and the “Sucralose/Lactulose Ratio” value ([1]; 0-5 hour urine, listed as sucralose) was 0.53. The “% Total (of 24 h urinary excretion) corrected for CrCl” value ([1]; 0-5 hour) was 33.3%, the “% Total (of 24 h urinary excretion) corrected for CrCl” value ([1]; 0-5 hour, listed as sucralose) was 33.3% and the “% Total (of 24 h urinary excretion)” value ([1]; 0-5 hour) was 35.9%. For the same compound, the “% Total (of 24 h urinary excretion)” value ([1]; 0-5 hour, listed as sucralose) was 35.9%, the “Percent urinary excretion … for CrCl” value ([1]; 0-5 hour) was 0.005 ± 0.001 and the “Percent urinary excretion of oral sugar probe” value ([1]; 0-24 hour urine collection) was 1.23 ± 0.14%. For the same compound, the “Sucralose/Lactulose Ratio” value ([1]; 0-24 hour urine) was 0.49 ± 0.08, the “Sucralose/Lactulose Ratio” value ([1]; 0-24 hour urine, listed as sucralose) was 0.49 and the “% Total (of 24 h urinary excretion) corrected for CrCl” value ([1]; 0-24 hour) was 99.5%. For the same compound, the “% Total (of 24 h urinary excretion)” value ([1]; 0-24 hour) was 100%, the “Percent urinary excretion … for CrCl” value ([1]; 0-24 hour) was 0.015 ± 0.002 and the “Percent urinary excretion of oral sugar probe” value ([1]; 5-12 hour urine collection) was 0.51 ± 0.13%. The “Sucralose/Lactulose Ratio” value ([1]; 5-12 hour urine) was 0.54 ± 0.13, the “Sucralose/Lactulose Ratio” value ([1]; 5-12 hour urine, listed as sucralose) was 0.54 and the “% Total (of 24 h urinary excretion) corrected for CrCl” value ([1]; 5-12 hour) was 38%. For the same compound, the “% Total (of 24 h urinary excretion)” value ([1]; 5-12 hour) was 29.7%, the “Percent urinary excretion … for CrCl” value ([1]; 5-12 hour) was 0.0057 ± 0.001 and the “Percent urinary excretion of oral sugar probe” value ([1]; 12-24 hour urine collection) was 0.3 ± 0.04%. The “Sucralose/Lactulose Ratio” value ([1]; 12-24 hour urine) was 0.36 ± 0.06, the “Sucralose/Lactulose Ratio” value ([1]; 12-24 hour urine, listed as sucralose) was 0.36 and the “% Total (of 24 h urinary excretion) corrected for CrCl” value ([1]; 12-24 hour) was 28.2%. For the same compound, the “% Total (of 24 h urinary excretion) corrected for CrCl” value [1, 5] was 28.2%, the “% Total (of 24 h urinary excretion)” value ([1]; 12-24 hour) was 34.4% and the “% Total (of 24 h urinary excretion)” value [1, 5] was 34.4%. The “Percent urinary excretion … for CrCl” value ([1]; 12-24 hour) was 0.004 ± 0.0006, the “% Total (cum) corrected for CrCl” value [1] was 71.3% and the “% Total (cumulative)” value [1] was 65.6%. For the same compound, the “Range of tertile means of 24 h percent excretion of oral dose” value [1] was 0.4%-2.4%, the “mean urinary excretion sucralose/lactulose ratio” value ([2]; Parkinson's disease patients (N=9), p ≤ 0.001 vs controls) was 0.48 ± 0.1 and the “mean urinary excretion sucralose/lactulose ratio” value ([2]; healthy controls (N=10)) was 0.21± 0.1. For the same compound, the “24 h mean urinary excretion sucralose value” ([3]; Parkinson's disease patients (N=9), p ≤ 0.015 vs controls) was 1.12 ± 0.1 and the “24 h mean urinary excretion sucralose value” ([3]; healthy controls (N=10), BMI/age-matched) was 0.58 ± 0.1.

With `OC[C@H]1O[C@@](CO)(O[C@H]2O[C@H](CO)[C@@H](O)[C@H](O)[C@H]2O)[C@@H](O)[C@@H]1O` [Sucrose, α-D-glucopyranosyl-β-D-fructofuranoside] the “Percent urinary excretion of oral sugar probe” value ([1]; 0-5 hour urine collection) was 0.5 ± 0.15%, the “% Total (of 24 h urinary excretion) corrected for CrCl” value ([1]; 0-5 hour) was 26.9% and the “% Total (of 24 h urinary excretion)” value ([1]; 0-5 hour) was 29.6%. The “Percent urinary excretion … for CrCl” value ([1]; 0-5 hour) was 0.006 ± 0.0007, the “Percent urinary excretion of oral sugar probe” value ([1]; 0-24 hour urine collection) was 1.82 ± 0.17% and the “% Total (of 24 h urinary excretion) corrected for CrCl” value ([1]; 0-24 hour) was 94.6%. For the same compound, the “% Total (of 24 h urinary excretion)” value ([1]; 0-24 hour) was 100%, the “Percent urinary excretion … for CrCl” value ([1]; 0-24 hour) was 0.0223 ± 0.002 and the “% Total (of 24 h urinary excretion) corrected for CrCl” value ([1]; 5-12 hour) was 26.9%. For the same compound, the “% Total (of 24 h urinary excretion)” value ([1]; 5-12 hour) was 27.4%, the “Percent urinary excretion … for CrCl” value ([1]; 5-12 hour) was 0.006 ± 0.001 and the “Percent urinary excretion of oral sugar probe” value ([1]; 12-24 hour urine collection) was 0.8 ± 0.7%. The “% Total (of 24 h urinary excretion) corrected for CrCl” value ([1]; 12-24 hour) was 40.8%, the “% Total (of 24 h urinary excretion)” value ([1]; 12-24 hour) was 43% and the “Percent urinary excretion … for CrCl” value ([1]; 12-24 hour) was 0.009 ± 0.0009. The “% Total (cum) corrected for CrCl” value [1] was 53.8%, the “% Total (cumulative)” value [1] was 57% and the “Range of tertile means of 24 h percent excretion of oral dose” value [1] was 0.3%-0.6%.

Reference: publication PMC4339548 (Clinica chimica acta; international journal of clinical …, 2015)
